Data published in PMC9444296 (Investigative Radiology, 2022).
Entries after “also recorded” stand apart in the source; their conditions may differ.

How the values were obtained:
CYP2B6 = CYP2B6 (Homo sapiens, UniProt P20813); settings: 0.01, 0.1, 1, 10, and 100 μM, pooled human liver microsomes 0.5 mg/mL
[1] = Pharmacokinetics in beagle dogs; type: in vivo, dog; settings: for AUC: AUC 0-6h; for AUC / AUCINF / C0 / Cl / MRT / T1/2 / Vz: Gd by ICP-MS, NCA, n = 3
CNR2 = CNR2 (Homo sapiens, UniProt P34972); experiment: SAFETYscan E/IC50 assay, CNR2; type: biochemical; settings: concentration range 0.005 to 100 μM
CNR2, sequence (P34972 whole entry, the tested form may be a part): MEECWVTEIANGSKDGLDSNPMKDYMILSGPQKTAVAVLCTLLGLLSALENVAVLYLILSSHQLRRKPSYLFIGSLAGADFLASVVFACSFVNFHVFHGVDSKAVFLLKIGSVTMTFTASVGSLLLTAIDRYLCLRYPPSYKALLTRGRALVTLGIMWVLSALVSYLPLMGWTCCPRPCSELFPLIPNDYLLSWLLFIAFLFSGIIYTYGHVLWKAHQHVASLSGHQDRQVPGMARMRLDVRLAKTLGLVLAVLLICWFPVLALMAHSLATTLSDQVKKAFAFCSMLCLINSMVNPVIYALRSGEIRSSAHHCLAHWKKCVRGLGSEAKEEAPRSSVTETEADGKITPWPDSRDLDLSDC
Method in brief: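 Contract-laboratory in vitro panel of 78 targets, run in agonist and/or antagonist modes under provider SOPs over 0.005 to 100 μM. Panel formats included enzyme fragment complementation, FLIPR-based cellular assays, kinase binding and enzymatic assays.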

CYP2C9 = CYP2C9 (Homo sapiens, UniProt P11712); experiment: CYP2C9 inhibition in human liver microsomes; settings: 0.01, 0.1, 1, 10, and 100 μM, pooled human liver microsomes 0.5 mg/mL
CYP2C9, sequence (P11712 whole entry): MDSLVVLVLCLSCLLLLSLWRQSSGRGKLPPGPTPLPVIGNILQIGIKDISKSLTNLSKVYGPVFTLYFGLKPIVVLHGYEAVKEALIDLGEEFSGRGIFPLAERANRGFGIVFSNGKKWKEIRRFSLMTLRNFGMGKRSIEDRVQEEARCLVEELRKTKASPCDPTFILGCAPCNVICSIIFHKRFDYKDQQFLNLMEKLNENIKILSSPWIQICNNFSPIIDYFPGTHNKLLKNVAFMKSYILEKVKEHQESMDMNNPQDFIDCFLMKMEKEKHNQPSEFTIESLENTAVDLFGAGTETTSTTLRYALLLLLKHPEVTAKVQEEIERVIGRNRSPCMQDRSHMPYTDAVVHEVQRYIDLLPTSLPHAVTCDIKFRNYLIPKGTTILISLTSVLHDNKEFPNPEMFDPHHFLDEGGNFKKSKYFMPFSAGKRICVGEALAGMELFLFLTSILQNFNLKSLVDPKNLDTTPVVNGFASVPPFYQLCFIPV

[2] = Metabolic stability in cynomolgus monkey hepatocytes; type: in vitro ADME; settings: 2 hours of incubation, LC-MS/MS
OAT1 = OAT1 (Homo sapiens, UniProt Q4U2R8); experiment: OAT1 inhibition, HEK293 cells; type: in vitro ADME; settings: 1, 5, 10, 50, and 100 μM
OAT1, sequence (Q4U2R8 whole entry): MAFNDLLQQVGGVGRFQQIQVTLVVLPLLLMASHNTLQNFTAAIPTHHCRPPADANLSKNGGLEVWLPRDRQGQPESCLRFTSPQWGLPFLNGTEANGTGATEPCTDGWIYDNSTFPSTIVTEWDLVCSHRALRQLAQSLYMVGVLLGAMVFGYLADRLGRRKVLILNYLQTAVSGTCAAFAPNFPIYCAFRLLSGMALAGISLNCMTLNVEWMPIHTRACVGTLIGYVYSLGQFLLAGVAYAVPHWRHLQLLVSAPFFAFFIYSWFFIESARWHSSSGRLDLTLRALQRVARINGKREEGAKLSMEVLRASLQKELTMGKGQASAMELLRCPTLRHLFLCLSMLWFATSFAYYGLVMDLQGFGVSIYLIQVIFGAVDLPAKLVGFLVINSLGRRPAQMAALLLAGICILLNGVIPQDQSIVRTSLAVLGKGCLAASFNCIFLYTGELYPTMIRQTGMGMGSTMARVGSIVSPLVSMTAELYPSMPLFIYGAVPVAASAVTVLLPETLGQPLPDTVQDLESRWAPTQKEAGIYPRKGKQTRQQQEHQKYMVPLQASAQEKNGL

beagle dogs = experiment: Single and repeated dose toxicity and toxicokinetics in beagle dogs; type: in vivo, dog; settings: for accumulation ratio AUC0–24h (D14)/AUC0–24h (D1) of Gd: 14 days
Method in brief: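 GLP study in beagle dogs aged 6–7 months (M 7.34–10.58 kg, F 6.50–9.87 kg). Dosing was a single IV 0.70 mmol/kg or daily IV 0.07, 0.21 or 0.70 mmol/kg/d for 2 weeks, with saline placebo and a 2-week recovery. Clinical observation, organ weights and macro/microscopic histopathology were done. Gd accumulation ratio was AUC0–24h(D14)/AUC0–24h(D1).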

EDB protein fragment = EDB protein fragment (Homo sapiens, UniProt P02751); experiment: Binding affinity by surface plasmon resonance; settings: read-out: average binding affinity (Kd); SPR, n = 4
EDB protein fragment, sequence (P02751 1271-1359 limits assumed): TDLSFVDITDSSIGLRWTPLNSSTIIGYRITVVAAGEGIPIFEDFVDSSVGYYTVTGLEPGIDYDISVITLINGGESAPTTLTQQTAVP
Method in brief: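 EDB protein fragment desalted into 10 mM PBS pH 7.4, then amine-coupled to a CM5 chip active cell (25 μg/mL in 10 mM acetate pH 4.5, 3 min at 10 μL/min, about 1500 RU). Both cells were ethanolamine-blocked (pH 8.5, 7 min). Test compound (1.0 mM stock in 0.05% Tween-20/10 mM PBS pH 7.4 running buffer) was injected at varying concentrations for 120 s at 50 μL/min, with 5 min dissociation. Kd came from instrument evaluation software.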

r1 and r2 relaxivity = type: physicochemical
Method in brief: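 For the 1.4 T conditions, test compound was prepared at 0.125, 0.25, 0.5, 1 and 2 mM in HSA (40 mg/mL), water or PBS. T1 and T2 were measured on a benchtop relaxometer at 37°C.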

[3] = Metabolic stability in human hepatocytes; type: in vitro ADME; settings: 2 hours of incubation, LC-MS/MS
MATE1 = MATE1 (Homo sapiens, UniProt Q96FL8); experiment: MATE1 inhibition, HEK293 cells; type: in vitro ADME; settings: 1, 5, 10, 50, and 100 μM
MATE1, sequence (Q96FL8 whole entry): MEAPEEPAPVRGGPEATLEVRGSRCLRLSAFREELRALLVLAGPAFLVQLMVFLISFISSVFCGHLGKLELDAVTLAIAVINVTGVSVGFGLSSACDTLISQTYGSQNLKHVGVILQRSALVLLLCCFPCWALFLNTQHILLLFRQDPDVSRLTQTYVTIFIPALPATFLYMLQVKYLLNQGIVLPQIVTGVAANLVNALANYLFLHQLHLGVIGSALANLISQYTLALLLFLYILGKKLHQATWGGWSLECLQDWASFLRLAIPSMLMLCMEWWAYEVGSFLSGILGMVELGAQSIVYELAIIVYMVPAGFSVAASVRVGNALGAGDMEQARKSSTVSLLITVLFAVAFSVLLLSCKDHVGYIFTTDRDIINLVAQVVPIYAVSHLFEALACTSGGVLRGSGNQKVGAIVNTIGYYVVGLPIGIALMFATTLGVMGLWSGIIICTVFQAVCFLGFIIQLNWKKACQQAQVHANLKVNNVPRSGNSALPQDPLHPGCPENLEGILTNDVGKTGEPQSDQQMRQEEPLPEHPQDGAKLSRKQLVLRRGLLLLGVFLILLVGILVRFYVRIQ

CYP3A4 = settings: human primary hepatocytes, 1, 10, and 100 μM
CYP2C19 = CYP2C19 (Homo sapiens, UniProt P33261); experiment: CYP2C19 inhibition in human liver microsomes; type: in vitro ADME; settings: 0.01, 0.1, 1, 10, and 100 μM, pooled human liver microsomes 0.5 mg/mL
CYP2C19, sequence (P33261 whole entry): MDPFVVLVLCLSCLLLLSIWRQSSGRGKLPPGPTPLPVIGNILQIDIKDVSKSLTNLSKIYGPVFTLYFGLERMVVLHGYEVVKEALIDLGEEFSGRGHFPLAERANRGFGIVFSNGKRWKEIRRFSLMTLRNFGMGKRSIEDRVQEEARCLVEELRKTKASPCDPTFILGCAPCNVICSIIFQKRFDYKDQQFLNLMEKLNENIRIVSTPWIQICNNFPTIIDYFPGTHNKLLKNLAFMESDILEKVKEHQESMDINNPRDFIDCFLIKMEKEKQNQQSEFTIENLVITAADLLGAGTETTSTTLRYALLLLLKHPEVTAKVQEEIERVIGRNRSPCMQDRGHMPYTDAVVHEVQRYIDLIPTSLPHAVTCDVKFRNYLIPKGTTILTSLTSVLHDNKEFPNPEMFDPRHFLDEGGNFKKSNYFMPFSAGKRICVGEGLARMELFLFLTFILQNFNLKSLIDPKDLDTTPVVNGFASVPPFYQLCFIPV

[4] = tested on: LNCaP human prostate tumors; experiment: Contrast-enhanced MRI of LNCaP prostate tumor xenografts in rats; type: in vivo, rat; settings: 3 T, n = 3
Method in brief: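 Male rats carried subcutaneous flank xenografts of 4 × 10⁶ PC3 or 8 × 10⁶ LNCaP cells in Matrigel-PBS (1:1) and were imaged once tumours exceeded 100 mm³. Scans used 1 mm slices, 2 averages and a 128 × 128 matrix. The same tumour-bearing rats were reused across agents and doses, with a clinical Gd agent at 0.1 mmol Gd/kg as comparator.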

[5] = Metabolic pathway study in human liver microsomes; type: in vitro ADME; settings: 1 μM, 2 hours
[6] = beagle dog ♀, 0.04 mmol/kg single IV
[7] = beagle dog ♀, 0.1 mmol/kg single IV
[8] = beagle dog ♀, 0.2 mmol/kg single IV
[9] = beagle dog ♂, 0.04 mmol/kg single IV
[10] = beagle dog ♂, 0.1 mmol/kg single IV
[11] = beagle dog ♂, 0.2 mmol/kg single IV

CYP2B6, sequence (P20813 whole entry): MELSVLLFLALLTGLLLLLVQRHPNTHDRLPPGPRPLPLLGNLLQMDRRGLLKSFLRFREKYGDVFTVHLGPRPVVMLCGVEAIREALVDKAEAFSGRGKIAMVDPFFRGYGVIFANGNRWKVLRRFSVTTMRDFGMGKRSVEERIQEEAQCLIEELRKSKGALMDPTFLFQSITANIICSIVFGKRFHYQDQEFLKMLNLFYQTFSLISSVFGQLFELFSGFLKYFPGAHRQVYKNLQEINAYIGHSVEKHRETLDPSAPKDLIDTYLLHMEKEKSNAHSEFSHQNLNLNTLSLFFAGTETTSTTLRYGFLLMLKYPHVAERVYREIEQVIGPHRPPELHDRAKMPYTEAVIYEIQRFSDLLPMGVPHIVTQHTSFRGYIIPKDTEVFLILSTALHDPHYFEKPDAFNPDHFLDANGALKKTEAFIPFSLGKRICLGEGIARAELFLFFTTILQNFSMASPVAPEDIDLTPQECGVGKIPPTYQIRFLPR

ZD2-N3-Gd(HP-DO3A) [MT218]
inhibition of CYP2B6 activity (CYP2B6): did not inhibit | AUC [1, 6]: 38160 ng·h/mL | AUC [1, 7]: 93960 ng·h/mL | AUC [1, 8]: 138990 ng·h/mL | AUC [1, 9]: 34800 ng·h/mL | AUC [1, 10]: 89520 ng·h/mL | AUC [1, 11]: 156540 ng·h/mL | AUC Ratio ([1]; AUC(dose)/AUC(low dose), beagle dog ♀, 0.04 mmol/kg): 1 | AUC Ratio ([1]; AUC(dose)/AUC(low dose), beagle dog ♂, 0.04 mmol/kg): 1 | AUC Ratio ([1]; AUC(high dose)/AUC(low dose), beagle dog ♀, 0.2 mmol/kg): 3.64 | AUC Ratio ([1]; AUC(high dose)/AUC(low dose), beagle dog ♂, 0.2 mmol/kg): 4.50 | AUC Ratio ([1]; AUC(middle dose)/AUC(low dose), beagle dog ♀, 0.1 mmol/kg): 2.46 | AUC Ratio ([1]; AUC(middle dose)/AUC(low dose), beagle dog ♂, 0.1 mmol/kg): 2.57 | AUCINF [1, 6]: 38470 ng·h/mL | C0 [1, 6]: 59.33 µg/mL | Cl [1, 6]: 2.734 mL/min/kg | MRT [1, 6]: 58.2 min | T1/2 [1, 6]: 44.4 min | Vz [1, 6]: 0.17599 L/kg | AUCINF [1, 7]: 94170 ng·h/mL | C0 [1, 7]: 146.59 µg/mL | Cl [1, 7]: 2.794 mL/min/kg | MRT [1, 7]: 57.6 min | T1/2 [1, 7]: 40.2 min | Vz [1, 7]: 0.16108 L/kg | AUCINF [1, 8]: 139150 ng·h/mL | C0 [1, 8]: 268.10 µg/mL | Cl [1, 8]: 3.7757 mL/min/kg | MRT [1, 8]: 47.4 min | T1/2 [1, 8]: 37.8 min | Vz [1, 8]: 0.20593 L/kg | AUCINF [1, 9]: 34940 ng·h/mL | C0 [1, 9]: 50.97 µg/mL | Cl [1, 9]: 3.0033 mL/min/kg | MRT [1, 9]: 60.6 min | T1/2 [1, 9]: 45.6 min | Vz [1, 9]: 0.19708 L/kg | AUCINF [1, 10]: 89780 ng·h/mL | C0 [1, 10]: 149.33 µg/mL | Cl [1, 10]: 2.9287 mL/min/kg | MRT [1, 10]: 57 min | T1/2 [1, 10]: 42 min | Vz [1, 10]: 0.17773 L/kg | AUCINF [1, 11]: 156900 ng·h/mL | C0 [1, 11]: 286.90 µg/mL | Cl [1, 11]: 3.367 mL/min/kg | MRT [1, 11]: 52.8 min | T1/2 [1, 11]: 41.4 min | Vz [1, 11]: 0.20164 L/kg | mean plasma elimination half-life (t1/2) ([1]; dogs, 0.1 mmol/kg IV): 41.4 min | inhibition rate (CNR2): 12.4% | inhibition of CYP2C9 activity (CYP2C9): did not inhibit | remaining MT218 [2]: 82.9% | inhibition of OAT1 transporter activity (OAT1): no inhibition potential | NOAEL (beagle dogs; dog, single dosing): not established | mortality or moribundity (beagle dogs; dogs, any dose group, up to 0.70 mmol/kg/d): no mortality or morbidity; also recorded: No mortality or moribundity | clinical observations (body weight, food consumption, temperature, ophthalmoscopy, hematology, coagulation, clinical chemistry, urinalysis) (beagle dogs; dogs, any dose level): No MT218-related changes | pathological findings (beagle dogs; dogs, both sexes, repeated 0.21 mmol/kg/d and 0.70 mmol/kg/d): reversible renal tubule degeneration | NOAEL (beagle dogs; dogs, repeated daily IV dose for 14 days): 0.07 mmol/kg/day | pathological findings (beagle dogs; dogs, repeated low doses 0.07 mmol/kg/d): No renal abnormality | pathological findings (beagle dogs; dogs, single dose 0.70 mmol/kg, no longer evident on day 15): mild bilateral tubule degeneration of proximal and distal tubules | clinical signs during the dosing period (beagle dogs; dogs, single- and repeated-medium and high-dose groups, disappeared after dosing completion): Sporadic symptoms of emesis, retching, and salivation | accumulation ratio AUC0–24h (D14)/AUC0–24h (D1) of Gd (beagle dogs; female dogs, high dose 0.70 mmol/kg/d IV): 1.00 | accumulation ratio AUC0–24h (D14)/AUC0–24h (D1) of Gd (beagle dogs; female dogs, low dose 0.07 mmol/kg/d IV): 0.91 | accumulation ratio AUC0–24h (D14)/AUC0–24h (D1) of Gd (beagle dogs; female dogs, medium dose 0.21 mmol/kg/d IV): 0.99 | accumulation ratio AUC0–24h (D14)/AUC0–24h (D1) of Gd (beagle dogs; male dogs, high dose 0.70 mmol/kg/d IV): 1.02 | accumulation ratio AUC0–24h (D14)/AUC0–24h (D1) of Gd (beagle dogs; male dogs, low dose 0.07 mmol/kg/d IV): 0.92 | accumulation ratio AUC0–24h (D14)/AUC0–24h (D1) of Gd (beagle dogs; male dogs, medium dose 0.21 mmol/kg/d IV): 1.07 | Kd (EDB protein fragment): 3.45 µM | r1 Relaxivity (r1 and r2 relaxivity; 1.4 T, HSA aqueous solution (40 mg/mL), 37°C): 6.54 mM⁻¹ s⁻¹ | r1 Relaxivity (r1 and r2 relaxivity; 1.4 T, PBS, 37°C): 6.58 mM⁻¹ s⁻¹ | r1 Relaxivity (r1 and r2 relaxivity; 3.0 T, H2O, MRS 3000 scanner): 6.25 (H2O) mM^−1 s^−1 | r1 Relaxivity (r1 and r2 relaxivity; 3.0 T, PBS): 6.16 mM⁻¹ s⁻¹ | remaining MT218 [3]: 61.1% | inhibition of MATE1 transporter activity (MATE1): no inhibition potential | induction of mRNA expression of CYP3A4 (CYP3A4): did not induce | induction on enzyme activity of CYP3A4 (CYP3A4): no induction | inhibition of CYP2C19 activity (CYP2C19): did not inhibit | CNR ([4]; 0.02 mmol/kg IV): 0.88 ± 0.06 | CNR ([4]; 0.04 mmol/kg IV): 1.13 ± 0.38 | MT218 remaining ([5]; CYP1A2 group): 105% | MT218 remaining ([5]; CYP2B6 group): 117% | MT218 remaining ([5]; CYP2C8 group): 101% | MT218 remaining ([5]; CYP2C9 group): 98.8% | MT218 remaining ([5]; CYP2C19 group): 105% | MT218 remaining ([5]; CYP2D6 group): 109% | MT218 remaining ([5]; CYP3A4 group): 99.1%
